The list is not random: actives were taken first. Their share in the collection is about 2.1%.
Tb hexokinase: T. brucei hexokinase 1 inhibition. recombinant TbHK1, G6PDH-coupled NADH A340. inhibition, % at 10 µM. hit rate 0.11% among 220,000;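 active means inhibition of 50% or more in the single-dose primary screen; inactive means inhibition below 50%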
p97 ATPase inh: human p97 ATPase inhibition; P55072; recombinant p97 ATPase, Kinase-Glo ATP luminescence, 3 h; inhibition, % at 8 µM; hit rate 0.42% among 220,000; AID 1481; in the data active means inhibition above about 15%
RanGTP-Impb inh: inhibitors of RanGTP-importin-beta interaction, primary screen, biochemical, FRET, CFP-Ran, YFP-importin-beta, homogeneous; cell-free CFP-Ran/YFP-importin-beta FRET ratio; inhibition, % (no concentration beside the values); hit rate 1.1% among 300,000; AID 2216;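 active means more than half of the replicate wells show a fall in the fluorescence ratio signal beyond about 16%, limit read from the data, passing the limit was not always enough; inconclusive means exactly half of the replicate wells pass the set limit; inactive means fewer than half of replicates pass the limit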
Runt-CBFb FRET: Runt domain-CBFb interaction inhibition | Cerulean-Runt/Venus-CBFb FRET ratio 530/480, 1 h | inhibition, % at 20 µM | hit rate 0.46% among 220,000;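 active means inhibition over about 50% at 20 µM in the single-dose screen, limit read from the data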
Target sequence (Q01196 whole entry, looked up, the tested form may be a part): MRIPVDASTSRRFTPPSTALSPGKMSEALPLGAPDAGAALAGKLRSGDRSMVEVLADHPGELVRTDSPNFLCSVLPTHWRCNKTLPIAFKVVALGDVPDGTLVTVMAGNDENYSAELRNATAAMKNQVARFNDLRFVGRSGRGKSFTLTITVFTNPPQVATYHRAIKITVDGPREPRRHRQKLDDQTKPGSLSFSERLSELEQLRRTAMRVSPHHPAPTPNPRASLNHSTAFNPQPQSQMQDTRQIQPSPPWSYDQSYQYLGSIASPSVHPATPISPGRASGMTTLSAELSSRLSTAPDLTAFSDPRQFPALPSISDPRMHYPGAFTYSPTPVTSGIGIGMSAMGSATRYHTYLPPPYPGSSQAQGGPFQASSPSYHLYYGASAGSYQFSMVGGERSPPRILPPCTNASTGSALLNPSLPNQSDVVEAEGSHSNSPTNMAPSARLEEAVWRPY
Target sequence (Q13951 whole entry, looked up, the tested form may be a part): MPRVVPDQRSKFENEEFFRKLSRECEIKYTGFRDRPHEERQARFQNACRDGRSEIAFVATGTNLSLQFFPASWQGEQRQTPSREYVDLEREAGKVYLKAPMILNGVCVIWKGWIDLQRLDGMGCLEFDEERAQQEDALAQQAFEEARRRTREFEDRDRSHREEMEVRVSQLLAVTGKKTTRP
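Assay system: Cerulean-tagged RUNX1 Runt domain (FRET donor) fusion protein / Amount: 100 nM each of Venus-CBFb and Cerulean-Runt domain / Medium: Tris buffer pH 7.5 with salts and BSA / Also added: Venus-CBFb 100 nM / Schedule: 1 h complex formation plus 1 h compound treatment, room temperature / Signal: FRET fluorescence / Read-out: loss of energy transfer signal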
Runt-SMMHC FRET: inhibitors of human RUNX1 Runt domain binding to CBFb-SMMHC | Q01196+Q13951 | Cerulean-Runt/Venus-CBFb-SMMHC FRET ratio 530/480, 1 h | inhibition, % at 20 µM | hit rate 0.74% among 220,000 | AID 1434;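 active means mean inhibition across duplicate retests at 20 µM reaching about 50%, limit read from the data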;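 further: inhibitors lower the FRET ratio by blocking Runt binding to CBFb-SMMHC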
Hck Nef HTS: human Hck-Nef kinase inhibition | P08631 | Recombinant Hck-YEEI plus Nef, Z-Lyte FRET kinase assay | inhibition, % at 20 µM | hit rate 0.68% among 220,000 | AID 463187;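 active means Hck-Nef kinase inhibition above about 50%, limit read from the data; inactive means inhibition below that limit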
Numbers stand for hits; – = inactive; ? = inconclusive; · = not tested or not shown.

SMILES	Tb hexokinase	p97 ATPase inh	RanGTP-Impb inh	Runt-CBFb FRET	Runt-SMMHC FRET	Hck Nef HTS
COc1cccc(CNC(=O)CS(=O)(=O)Cc2nc(-c3ccc(C)cc3)oc2C)c1OC	·	·	–	·	·	·
CCn1c(C)c(C(C)=O)c(N2CCN(C(c3ccccc3)c3ccccc3)CC2)nc1=S	–	–	57.3	–	–	–
CCN(CC)c1ccc(/C=N/NC(=O)c2cccc(S(=O)(=O)Nc3ccccc3OC)c2)cc1	–	–	–	–	–	–
O=C(CC1S/C(=N/N=C/c2c[nH]c3ccccc23)NC1=O)Nc1ccccc1 (stereo unspecified)	–	–	–	–	–	–
CCOC(=O)C1CCCN(c2nc3c(C)cccn3c(=O)c2/C=C(\C#N)C(=O)NCc2ccco2)C1 (stereo unspecified)	–	–	–	121	–	–
O=C(O)c1cccc(N/N=C/c2cccnc2)c1	–	–	34	–	–	–
Cc1ccc(N(CC(=O)Nc2ccccc2-c2ccccc2)S(=O)(=O)c2ccccc2)c(C)c1	–	–	–	–	–	–
NC(=O)c1sc2nc3c(c(-c4ccco4)c2c1N)CCC3	–	–	–	–	–	–
CCCCC1OC23CCCCC2C(C#N)(C(=N)O3)C1(C#N)C#N (stereo unspecified)	–	–	23.5	–	–	–
Cc1nc2c(C(=O)NCc3ccccc3Cl)c[nH]n2c(=O)c1Cl	–	15	–	–	–	–
CNCc1ccccc1Sc1cccc(O)c1	–	–	–	–	–	–
COc1cccc(-c2cc(C(F)(F)F)c(C#N)c(=O)[nH]2)c1	–	–	–	–	–	–
Cc1cccn2c(=O)c3cc(C(=O)NCCN4CCOCC4)c(=N)n(CCN4CCOCC4)c3nc12	·	·	127.8	·	·	·
O=C(CCCCl)Oc1ccc2cc(-c3ccc4ccccc4n3)c(=O)oc2c1	–	–	101.6	–	85.5	–
O=C(Nc1sc2c(c1C(=O)NC1CCCCC1)CCC2)c1ccco1	–	–	56	–	–	–
CCC(=O)Nc1c(C#N)c2nc3ccccc3nc2n1-c1ccccc1C	–	–	?	–	–	–
CCN1CCN(c2cc(=O)n(-c3cc(Cl)ccc3C)c(=O)[nH]2)CC1	–	–	72.0	–	–	–
COc1cccc(-c2cccc(NC(=O)C3CCN(CC4CCOC4)CC3)c2)c1 (stereo unspecified)	·	·	–	·	·	·
COc1cccc(-n2c(C)cc(/C=C3\C(=N)N4N=C(CC(=O)N5CCOCC5)SC4=NC3=O)c2C)c1	·	·	16	·	·	·
CCCOc1ccc([C@@H]2C3CN(C(=O)OCC)CC=C3C(C#N)=C(N)C2(C#N)C#N)cc1OC (stereo partly specified)	–	–	–	–	–	–
CNC(=O)c1cc2c(=O)n3cc(C)ccc3nc2n(C(C)C)c1=N	–	–	181	–	–	171
CCOC(=O)C1CCN(c2nc(N)c3c(N)nc(SCC(=O)O)cc3c2C#N)CC1	–	55	–	–	–	–
COCCCn1c(C(=O)N2CCOCC2)cc2c(=O)n3cccc(C)c3nc21	·	·	–	·	·	·
CC(NC(=O)CCSc1nc(-c2ccc3c(c2)OCO3)cc(C(F)(F)F)n1)c1ccccc1 (stereo unspecified)	–	–	–	–	–	–
COc1ccc2oc(C(=O)OCC(=O)Nc3cccc(S(=O)(=O)N4CCOCC4)c3)c(C)c2c1	·	·	–	·	·	·
SMILES	Tb hexokinase	p97 ATPase inh	RanGTP-Impb inh	Runt-CBFb FRET	Runt-SMMHC FRET	Hck Nef HTS
CCc1cccc2c(C(=O)CCl)c[nH]c12	–	18	·	–	–	–
CCC(CO)[n+]1c(C)cc(/C=C2\Sc3ccccc3N2Cc2ccccc2)cc1C (stereo unspecified)	–	–	·	–	64	–
Cc1cc2c(cc1S(=O)(=O)N1CCOCC1)NC(=O)CO2	·	·	–	·	·	·
CCOC(=O)c1[nH]c2ccccc2c1NC(=S)Nc1ccccc1C	–	–	–	–	–	–
Cc1ccc2c(COC(=O)CC3Sc4ccccc4NC3=O)cc(=O)oc2c1C (stereo unspecified)	–	–	–	–	–	–
COc1ccc(C(C(=O)NC2CCCCC2)N(C(=O)c2sc(C)nc2C)c2ccccc2C)cc1 (stereo unspecified)	–	–	–	–	–	–
O=C(O)CCC(=O)Nc1ccc(N2CCCCC2)c(C(=O)O)c1	–	–	–	–	–	–
O=C(Nc1nncs1)C1c2ccccc2Oc2ccccc21	–	–	–	–	–	–
